The target in test [1] is T1, 5-hydroxytryptamine receptor 1A (Rattus norvegicus, UniProt P19327).
T1 sequence (P19327 whole entry): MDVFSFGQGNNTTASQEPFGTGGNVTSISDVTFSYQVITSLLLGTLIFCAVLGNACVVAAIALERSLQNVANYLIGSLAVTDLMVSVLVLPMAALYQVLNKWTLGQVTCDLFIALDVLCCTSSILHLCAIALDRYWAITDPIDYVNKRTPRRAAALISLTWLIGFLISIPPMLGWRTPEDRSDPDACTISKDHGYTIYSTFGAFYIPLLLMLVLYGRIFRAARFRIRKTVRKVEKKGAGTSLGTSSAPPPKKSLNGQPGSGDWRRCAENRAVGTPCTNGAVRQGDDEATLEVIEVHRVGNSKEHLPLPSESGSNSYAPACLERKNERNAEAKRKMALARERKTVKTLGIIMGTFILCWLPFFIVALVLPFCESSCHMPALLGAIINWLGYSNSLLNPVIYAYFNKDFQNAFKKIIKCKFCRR
Briefly: In vitro displacement of [3H]8-OH-DPAT binding to rat hippocampal 5-hydroxytryptamine 1A receptor. The test is classed as tissue-based, Hippocampus. On the technique in general: Loss of bound radioactivity is the signal in a displacement assay; it reports binding, not function.

Test [2] addresses T2, D(2) dopamine receptor (Homo sapiens, UniProt P14416). Briefly: Displacement of [3H]raclopride from human Dopamine receptor D2A.
The target in test [3] is T3, D(1A) dopamine receptor (Rattus norvegicus, UniProt P18901). Briefly: Affinity for dopamine receptor D1 binding measured by competition against [3H]-SCH- 23390 to rat striatal membrane. Set-up: species or system Striatum. The gist of the method:
(§1)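 Radioligand displacement analysed with a one-site model. D1 sites come from rat striatum and are labelled with [3H]SCH23390. D2A is the cloned human receptor expressed in Ltk- cells and labelled with [3H]raclopride. Ki is the mean ± standard error of n = 2–3 experiments.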

The target in test [4] is T3, D(1A) dopamine receptor.
In test [5] the test system is Rattus norvegicus. Briefly: In vivo accumulation of DOPA in percent of saline control was determined in cortex of reserpine pretreated rat at a dose of 3.3 uM/kg. Type of test: functional. The method, boiled down: (§2)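 Rats get reserpine 5 mg/kg sc 18–20 h beforehand. A single dose of test drug is given. NSD1015 (117 mg/kg sc) is injected 30 min after drug to block decarboxylase. 5-HTP or DOPA accumulation is measured in limbic forebrain, striatum and cortex and expressed as percent of saline controls, mean ± SEM, n = 2–4. Statistics use one-way ANOVA with Fisher's PLSD.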

The test system of test [6] is Rattus norvegicus. Briefly: In vivo accumulation of 5HTP in percent of saline control was determined in cortex of reserpine pretreated rat at a dose of 3.3 uM/kg. The test is classed as functional. The method, boiled down: as §2
Test [7] deals with Rattus norvegicus. Briefly: In vivo accumulation of 5HTP in percent of saline control was determined in limbic forebrain of reserpine pretreated rat at a dose of 3.3 uM/kg. The test is classed as functional. The method, boiled down: as §2
Test [8] has as its system Rattus norvegicus. Briefly: In vivo accumulation of 5HTP in percent of saline control was determined in striatum of reserpine pretreated rat at a dose of 3.3 uM/kg. The test is classed as functional. The method, boiled down:
as §2

In test [9] the test system is Rattus norvegicus. Briefly: In vivo accumulation of DOPA in percent of saline control was determined in limbic forebrain of reserpine pretreated rat at a dose of 3.3 uM/kg. The test is classed as functional. The gist of the method: as §2
Test [10] deals with Rattus norvegicus. Briefly: In vivo accumulation of DOPA in percent of saline control was determined in striatum of reserpine pretreated rat at a dose of 3.3 uM/kg. Type of test: functional. The gist of the method: as §2
Test [11] concerns the target T2, D(2) dopamine receptor. Briefly: Displacement of [3H]-raclopride fromd human Dopamine receptor D2A expressed in LtK- cells. Type of test: cell-based. The method, boiled down: as §1
Test [12] concerns Rattus norvegicus. Briefly: In vivo accumulation of 5HTP in percent of saline control was determined in cortex of reserpine pretreated rat at a dose of 30 uM/kg. The test is classed as functional. The gist of the method: as §2
Test [13] concerns Rattus norvegicus. Briefly: In vivo accumulation of 5HTP in percent of saline control was determined in striatum of reserpine pretreated rat at a dose of 30 uM/kg. Type of test: functional. The method, boiled down: as §2
Test [14] relates to Rattus norvegicus. Briefly: In vivo accumulation of DOPA in percent of saline control was determined in limbic forebrain of reserpine pretreated rat at a dose of 30 uM/kg. Type of test: functional. The method, boiled down: as §2
The subject of test [15] is Rattus norvegicus. Briefly: In vivo accumulation of DOPA in percent of saline control was determined in striatum of reserpine pretreated rat at a dose of 30 uM/kg. The test is classed as functional. The method, boiled down:
as §2

For test [16], the system named is Rattus norvegicus. Briefly: In vivo accumulation of 5HTP in percent of saline control was determined in limbic forebrain of reserpine pretreated rat at a dose of 30 uM/kg. Type of test: functional. The gist of the method: as §2
Test [17] relates to Rattus norvegicus. Briefly: In vivo accumulation of DOPA in percent of saline control was determined in cortex of reserpine pretreated rat at a dose of 30 uM/kg. The test is classed as functional. The gist of the method:
as §2

In test [18] the test system is Rattus norvegicus. Briefly: In vivo accumulation of DOPA in percent of saline control was determined in striatum of reserpine pretreated rat at dose of 3.5 uM/kg. The test is classed as functional. The gist of the method: as §2
The subject of test [19] is Rattus norvegicus. Briefly: In vivo accumulation of DOPA in percent of saline control was determined in limbic forebrain of reserpine pretreated rat at dose of 3.5 uM/kg. The test is classed as functional. The method, boiled down:
as §2

For test [20], the system named is Rattus norvegicus. Briefly: In vivo accumulation of DOPA in percent of saline control was determined in cortex of reserpine pretreated rat at dose of 3.5 uM/kg. The test is classed as functional. The gist of the method: as §2
Test [21] relates to Rattus norvegicus. Briefly: In vivo accumulation of 5HTP in percent of saline control was determined in striatum of reserpine pretreated rat at dose of 3.5 uM/kg. Type of test: functional. The method, boiled down: as §2
Test [22] has as its system Rattus norvegicus. Briefly: In vivo accumulation of 5HTP in percent of saline control was determined in limbic forebrain of reserpine pretreated rat at dose of 3.5 uM/kg. The test is classed as functional. The method, boiled down: as §2
In test [23] the test system is Rattus norvegicus. Briefly: In vivo accumulation of 5HTP in percent of saline control was determined in cortex of reserpine pretreated rat at dose of 3.5 uM/kg. The test is classed as functional. The method, boiled down: as §2

Molecules are shown by their SMILES. Bounds are passed on as bounds.

T2 sequence (P14416 whole entry): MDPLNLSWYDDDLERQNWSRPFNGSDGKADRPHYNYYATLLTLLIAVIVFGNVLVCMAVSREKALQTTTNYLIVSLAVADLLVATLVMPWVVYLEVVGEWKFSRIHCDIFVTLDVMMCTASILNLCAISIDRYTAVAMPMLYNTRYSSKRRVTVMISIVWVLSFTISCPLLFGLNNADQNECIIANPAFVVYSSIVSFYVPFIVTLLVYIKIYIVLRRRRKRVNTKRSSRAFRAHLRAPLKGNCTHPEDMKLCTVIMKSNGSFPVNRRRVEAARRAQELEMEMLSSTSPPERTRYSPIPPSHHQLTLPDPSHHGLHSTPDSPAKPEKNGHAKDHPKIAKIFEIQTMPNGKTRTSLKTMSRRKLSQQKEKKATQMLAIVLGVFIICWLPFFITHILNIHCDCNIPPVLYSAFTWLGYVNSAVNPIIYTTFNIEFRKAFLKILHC
T3 sequence (P18901 whole entry): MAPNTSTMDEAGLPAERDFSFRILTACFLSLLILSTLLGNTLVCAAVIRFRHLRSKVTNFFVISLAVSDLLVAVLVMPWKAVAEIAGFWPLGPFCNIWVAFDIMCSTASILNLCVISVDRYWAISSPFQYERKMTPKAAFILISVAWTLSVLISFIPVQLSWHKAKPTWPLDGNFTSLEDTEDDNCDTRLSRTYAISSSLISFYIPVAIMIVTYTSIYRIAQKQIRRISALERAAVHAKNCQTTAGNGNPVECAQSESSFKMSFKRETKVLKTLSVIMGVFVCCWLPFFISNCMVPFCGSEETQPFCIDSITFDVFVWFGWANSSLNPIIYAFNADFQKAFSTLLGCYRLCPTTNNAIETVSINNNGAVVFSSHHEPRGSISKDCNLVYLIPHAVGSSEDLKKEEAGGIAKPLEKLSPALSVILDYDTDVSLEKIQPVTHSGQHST

Regarding `COc1cccc2c1-c1cccc3c1[C@@H](C2)N(C(C)C)CC3`, the Ki (commonly the equilibrium dissociation constant of an inhibitor or competing ligand from its target) in test [1] is 375 nM; on D(2) dopamine receptor [2] it was 1000 nM; on D(1A) dopamine receptor [3], above 10000 nM.

Take `CN1CCc2cccc3c2[C@H]1Cc1cccc(C#N)c1-3`: the figures for the inhibition constant Ki (in [1]; on D(2) dopamine receptor [2]; on D(1A) dopamine receptor [4]) were 41.1 nM, 183 nM and 279 nM, respectively.

For the molecule `COc1cccc2c1-c1cccc3c1[C@@H](C2)N(C)CC3`, the Ki stood at 5.1 nM in [1], 551 nM at D(2) dopamine receptor [2] and 606 nM on D(1A) dopamine receptor [4].

Regarding `CCc1cccc2c1-c1cccc3c1[C@@H](C2)N(C)CC3`, the Ki in test [1] was 4.5 nM; on D(2) dopamine receptor [2] it was 79.2 nM; on D(1A) dopamine receptor [4], 270 nM. Further, the Accumulation in the test with Rattus norvegicus [5] worked out at 100; with Rattus norvegicus [6], 104; in the test with Rattus norvegicus [7] it was 83; in the test with Rattus norvegicus [8], 95; with Rattus norvegicus [9], 87; with Rattus norvegicus [10] it was 92.

Take `COc1cccc2c1-c1cccc3c1[C@@H](C2)NCC3`: the Ki in test [1] is 8.3 nM; on D(1A) dopamine receptor [4], above 5000 nM; on D(2) dopamine receptor [11] it was above 1000 nM.

Regarding `CCCN1CCc2cccc3c2[C@H]1Cc1cccc(OC)c1-3`, the Accumulation in the test on Rattus norvegicus [12] was found to be 89; in the test on Rattus norvegicus [13], 87; with Rattus norvegicus [14], 66; with Rattus norvegicus [15] it was 43; in the test on Rattus norvegicus [16], 96; in the test with Rattus norvegicus [17] it was 82. For the same molecule, the inhibition constant Ki is 31.3 nM in test [1], above 5000 nM on D(1A) dopamine receptor [4] and 826 nM at D(2) dopamine receptor [11].

Turning to `Oc1cccc2c1-c1cccc3c1[C@@H](C2)N(Cc1ccccc1)CC3`, the Ki in [1] is above 5000 nM; at D(1A) dopamine receptor [4], above 3000 nM; at D(2) dopamine receptor [11] it was above 1000 nM.

As for `COc1cccc2c1-c1cccc3c1[C@@H](C2)N(Cc1ccccc1)CC3`, the Ki was 3220 nM in test [1], above 10000 nM at D(1A) dopamine receptor [4] and above 1000 nM at D(2) dopamine receptor [11].

In the case of `CN1CCc2cccc3c2[C@H]1Cc1cccc(O)c1-3`, the Accumulation in the test with Rattus norvegicus [18] was found to be 30; in the test on Rattus norvegicus [19] it was 67; with Rattus norvegicus [20], 103; in the test on Rattus norvegicus [21], 83; with Rattus norvegicus [22], 98; in the test with Rattus norvegicus [23], 93.

These data come from ChEMBL document CHEMBL1129625, “11-substituted (R)-aporphines: synthesis, pharmacology, and modeling of D2A and 5-HT1A receptor interactions” (J Med Chem, 1996).
